Screening results: PubChem BioAssay, several laboratories
hK5 inh: human KLK5 protease inhibitors, primary screen, biochemical, 1536-well. Kallikrein-5 (Homo sapiens), Q9Y337. inhibition, % at 5 µM. 210,000 compounds, 0.59% hits. recombinant hK5, fluorogenic AMC substrate cleavage. AID 873, 2007;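 active = inhibition of 40% or more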;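 note: 0% = enzyme controls without compound and 100% = no-enzyme blanks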
FXIIa inh: human FXIIa protease inhibitors, primary screen, biochemical, 1536-well; Coagulation factor XII (Homo sapiens), P00748; purified FXIIa, Boc-QGR-AMC fluorogenic substrate, 2 h; inhibition, % at 5 µM; 220,000 compounds, 0.3% hits; AID 800, 2007; in the data active = inhibition above about 40%;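 note: 0% = enzyme with no compound and 100% = blank without enzyme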
Wee1 degr inh: Wee1 degradation inhibitors, primary screen, cell-based, HeLa, Wee1K328M-luciferase, luminescence; HeLa Luc-Wee1K328M stability; 100% = proteasome inhibitor MG132 effect; reporter increase, % at 5 µM; 220,000 compounds, 1.2% hits; AID 1321, 2008;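 active = activation above the mean of all tested compounds plus 3 SD, set per screening run, cut at about 8.8% in these data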;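 note: cells exposed to compound for 20 h before luminescence read; 0% = DMSO alone and 100% = MG132 at 30 µM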
Thrombin inh: human alpha-thrombin inhibitors, primary screen, counter-screen for coagulation protease inhibitor project, biochemical, 1536-well, fluorogenic AMC substrate; Boc-VPR-AMC fluorogenic substrate cleavage; inhibition, % at 5 µM; 220,000 compounds, 0.26% hits;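 active = inhibition at or above 40%; inactive = inhibition below 40%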;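 note: 0% = enzyme with no compound and 100% = wells without enzyme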
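Assay system: human alpha-thrombin enzyme. Reagent: Boc-VPR-AMC substrate, 15 µM final. Compound dosing: one concentration per compound, 5 µM, with 0.2% DMSO. Incubation: room-temperature reaction. Technique: AMC fluorescence, 355/460 nm. Measure: % inhibition relative to enzyme controls and enzyme-free blanks.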
FXIa inh 1536: human FXIa protease inhibitors, primary screen, biochemical, 1536-well. purified FXIa, Boc-Glu-Ala-Arg-AMC fluorogenic substrate. Coagulation factor XI (Homo sapiens), P03951. 220,000 compounds, 0.14% hits. inhibition, % at 5 µM;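 active = inhibition of at least 40%; inactive = inhibition below 40%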;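 note: fluorescence of freed AMC excited at 355 nm; 0% = enzyme without compound and 100% = no enzyme blank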
Target sequence (P03951 19-387 limits assumed): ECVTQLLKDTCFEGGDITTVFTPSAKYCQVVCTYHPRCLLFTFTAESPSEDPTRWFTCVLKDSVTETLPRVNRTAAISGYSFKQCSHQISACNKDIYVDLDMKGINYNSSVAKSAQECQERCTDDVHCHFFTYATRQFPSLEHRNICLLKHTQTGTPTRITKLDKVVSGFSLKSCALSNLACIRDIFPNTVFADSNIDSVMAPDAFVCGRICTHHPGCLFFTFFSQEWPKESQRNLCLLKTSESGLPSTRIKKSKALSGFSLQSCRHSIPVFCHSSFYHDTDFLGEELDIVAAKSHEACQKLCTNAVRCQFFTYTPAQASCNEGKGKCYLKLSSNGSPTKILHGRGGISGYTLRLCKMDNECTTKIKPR
Target sequence (P03951 388-625 limits assumed): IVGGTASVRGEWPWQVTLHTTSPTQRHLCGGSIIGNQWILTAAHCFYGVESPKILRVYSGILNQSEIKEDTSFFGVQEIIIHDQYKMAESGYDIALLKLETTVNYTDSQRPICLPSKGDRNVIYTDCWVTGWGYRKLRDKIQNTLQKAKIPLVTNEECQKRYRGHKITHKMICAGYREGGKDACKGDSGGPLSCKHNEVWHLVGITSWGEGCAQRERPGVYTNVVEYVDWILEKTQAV
An asterisk follows results filed as active; / = no result given; ! = not active in a repeat. This is a sample that favours compounds with a hit; in the whole collection about 2.2% have one here.

SMILES	hK5 inh	FXIIa inh	Wee1 degr inh	Thrombin inh	FXIa inh 1536
COCCCNC(=O)c1ccccc1Oc1ccccc1	-4	3	14*	-4	0
CSCCC(NC(=O)OC(C)(C)C)C(=O)Oc1ccc2c(=O)c(-c3ccc4c(c3)OCCO4)coc2c1 (stereo not given)	8	16	9.9*	1	0
COc1cc(/C=C2\SC(N)=NC2=O)ccc1OCC(=O)Nc1ccc(C)cc1	-5	5	8.9*	-4	3
Cn1c(Cn2nnc3ccccc32)nnc1SCC(=O)Nc1nccs1	-13	0	2	-16	-11
CCCCN(C(=O)NC(=O)Nc1ccccc1C)S(C)(=O)=O	-6	18	29*	0	4
CCOC(=O)c1ccc(NC(=O)COC(=O)Cc2csc(-c3ccccc3)n2)cc1	-1	21	-2	-9	20
CN(c1ncc(C(F)(F)F)cc1Cl)N1C(=O)C2ONC3(C(=O)CC(C)(C)CC3=O)C2C1=O (stereo not given)	-4	8	3	-6	-1
Cc1ccc(N(CC(=O)N/N=C/c2ccc(OC3CSC3)cc2)S(=O)(=O)c2ccccc2)cc1	-10	6	-3	-3	-3
COc1ccc(CCc2nc(C)ccc2O)cc1	44*!	10	-1	24	4
CCOC(=O)c1nnn(-c2ccc([N+](=O)[O-])cc2)c1C	-3	-4	8.8*	-8	0
O=C(Nc1nc2ccc(S(=O)(=O)N3CCCCC3)cc2s1)C1CCCO1 (stereo not given)	-8	18	-1	1	-1
COC(=O)CNC(=O)CNC(=O)Nc1ccccc1Cl	41*	7	-3	6	-3
COC(=O)c1cccc(NS(=O)(=O)c2ccc(OC)c(OC)c2)c1C	10	50*	-3	2	0
N#C/C(=N\O)c1nc2ccccc2s1	43*	26	1	35	30
CCOC(=O)COc1ccc2nsnc2c1Cl	102*	-8	1	4	-5
O=C(N=C1SCC(=O)N1c1ccccc1)c1ccco1	-3	15	-1	4	10
Fc1ccc(N/N=C/c2ccncc2)c(F)c1	3	3	1	-2	1
OCC(CO)(CO)N=Cc1c(O)ccc2ccccc12	-22	15	3	-10	-1
O=C(Nc1cccc([N+](=O)[O-])c1)c1cc2ccccc2cc1O	0	8	10*	0	4
Cn1c(C(=O)N2CCCC2)cc2c(=O)n(C)c3ccccc3c21	-1	17	4	0	4
Cc1ccc(Cl)c(OCC(=O)Nc2sc(C)c(C)c2C#N)c1	-5	3	8.8*	3	15
Cc1ccc2nc(NC(=O)CSCC(=O)OCC(=O)c3ccccc3)sc2c1	-11	10	8	93*	10
COc1ccc(CNC(=O)N[C@H](C(=O)O)C(C)C)cc1OC	3	3	3	-3	0
O=C(Nc1nc(-c2cccs2)cs1)c1ccco1	0	8	1	62*	6
CC(=O)Nc1ccc(C(=O)Nc2ccc3c(c2)OCO3)cc1	41*	31	0	20	8
SMILES	hK5 inh	FXIIa inh	Wee1 degr inh	Thrombin inh	FXIa inh 1536
CCCC(=O)O[C@]1(C(=O)CCl)[C@@H](C)C[C@H]2[C@@H]3CCC4=CC(=O)C=C[C@]4(C)[C@@]3(F)C(=O)C[C@@]21C	-10	14	2	-2	5
COc1ccc(N2C(=O)CCC(C(=O)N3CCN(c4ccccn4)CC3)C2c2ccc(F)cc2)cc1 (stereo not given)	-3	6	-1	-3	0
O=C(NCCc1ccccn1)c1ccc(NS(=O)(=O)c2ccc(F)cc2)cc1	1	4	2	-9	-1
Oc1ccc(/C=N/Nc2nc(-c3cccnc3)nc3ccccc23)c(O)c1	40	25	-2	7	42*
CC1(C)Oc2ccc(C(=O)NN)cc2NC1=O	-3	5	-2	13	-3
CCCn1cc(C(=O)OCC)c(=O)c2cc(F)c(F)cc21	23	31	-2	4	65*
COc1cc(/C=N/NC(=O)COc2ccc(-n3cnnn3)cc2)ccc1OCC(N)=O	4	15	9.2*	5	0
O=C(N/N=C/c1ccc(-c2ccc(Cl)c(C(=O)O)c2)o1)c1cc2c(ccc3ccccc32)o1	0	-1	2	-5	1
CCOC(=O)C1=C(C)OC(N)=C(C#N)C1c1cc2c(cc1[N+](=O)[O-])OCO2 (stereo not given)	-1	7	-1	74*	-2
CCOc1cc(N2CCOCC2)c(OCC)cc1NC(=O)c1ccc(OC(C)C)cc1	15	11	-4	0	13
COc1ccccc1CC(=O)NN1C(=O)c2ccccc2C1=O	44*	106*	-2	6	3
Cc1nn(C(C)C)c(C)c1CN1CCCC(CCC(=O)NCc2ccccc2F)C1 (stereo not given)	/	5	8	0	-3
Cn1c(SCC(=O)NC2CCCC2)nnc1-c1ccc(S(=O)(=O)N2CCOCC2)cc1	-14	-3	-3	45*	-12
CSc1nc(C)c(C(=O)C[n+]2ccccc2)cc1C#N	2	6	9.8*	3	14
Cc1ccccc1NC(=O)c1c2c(nc3ccccc13)CCC2	-4	1	2	-5	-3
CCC(=O)n1nc(-c2cccnc2)nc1NCc1cccs1	2	11	-1	100*	2
COc1ccc(C2c3ccc(O)cc3Oc3ncn(CCN4CCOCC4)c(=N)c32)cc1OC (stereo not given)	25	-1	0	-2	-8
CC12CCC(C(=O)NC(c3ccccc3)c3ccccc3)(OC1=O)C2(C)C (stereo not given)	37	55*	0	13	12
Nc1c(C(=O)NCc2cccnc2)sc(=S)n1-c1ccccc1	35	42*	3	38	15
COc1cc(CCC(=O)Nc2ccc(S(=O)(=O)NC3=NCCCCC3)cc2)cc(OC)c1OC	-1	4	-2	-5	-1
Cc1ccnc(N(C(=O)c2cccs2)C(=O)c2cccs2)c1	-4	12	12*	5	1
COc1ccc2oc(C(=O)C3CC3)c(N)c2c1	-22	-9	9.6*	3	-3
Cc1cc(C)n2nc(Sc3ncccc3[N+](=O)[O-])nc2n1	-4	11	1	-5	2
CCOc1ccc(C(=O)NCc2ccccc2)cc1Br	-18	-1	-3	-8	-7
OCCC1CN(Cc2cccc3nonc23)CCN1C1CCCCC1 (stereo not given)	/	4	0	-5	-2
Cc1ccc(S(=O)(=O)NC(CC(C)C)C(=O)NCc2ccco2)cc1 (stereo not given)	45*	6	2	6	3
N#Cc1c2c(c(Nc3ccc(O)cc3)n3c1nc1ccccc13)CCC2	44*	12	7	35	0
CCOc1cc(/C=N/NC(=O)C(C)Sc2ccccc2)ccc1O (stereo not given)	3	8	-1	-7	-2
COc1ccc([N+](=O)[O-])c(OC)c1C(=O)NC(=O)Nc1c(F)cc(F)cc1F	27	1	-2	-6	-16
CCC(C)NC(=O)C1CN(S(=O)(=O)c2ccccc2)CCN1S(=O)(=O)c1ccccc1 (stereo not given)	0	41*	1	3	33
